The values below come from ChEMBL document CHEMBL4725283, “Selective Peptidomimetic Inhibitors of NTMT1/2: Rational Design, Synthesis, Characterization, and Crystallographic Studies” (J Med Chem, 2020).

The species named for series [1] is Homo sapiens. In words: Selectivity for human NTMT1 over human NSD2 T1150A mutant at 100 uM. Put shortly: (§1)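 Panel of 41 PKMTs, PRMTs, DNMTs and NTMT1/2, tested at 100 µM compound in duplicate (n=2).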
The species named for series [2] is Homo sapiens. The experiment in a line: Selectivity for human NTMT1 over human DNMT3b/3L at 100 uM. An outline of the steps: as §1
Series [3] is filed under the species Homo sapiens. In words: Selectivity for human NTMT1 over human MLL4 complex at 100 uM. An outline of the steps:
as §1

The species entered for series [4] is Homo sapiens. The experiment in a line: Selectivity for human NTMT1 over human PRDMT5 at 100 uM. An outline of the steps:
as §1

For series [5], the species on record is Homo sapiens. In words: Selectivity for human NTMT2 over human SUV420H1TV2 at 100 uM. Put shortly:
(§2)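 Single-point panel screen against 41 PKMTs, PRMTs, DNMTs and NTMT1/2. Each compound was tested at 100 µM, in duplicate (n=2).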

The species entered for series [6] is Homo sapiens. The experiment in a line: Selectivity for human NTMT1 over human NSD2 at 100 uM. An outline of the steps:
as §1

The species entered for series [7] is Homo sapiens. In words: Selectivity for human NTMT2 over human EZH2 complex at 100 uM. Put shortly:
as §2

The nature of series [8]: Drug penetration in human HCT116 cells at 100 uM by MALDI-MS analysis. Type of series: ADME, cell-based. The settings on record: hct-116, 100 µM. Put shortly: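 HCT116 cells in McCoy's 5A with 10% FBS and 1% antibiotic-antimycotic, seeded at 0.1 × 10^6 cells/mL in 24-well plates and held overnight at 37 °C, 5% CO2. Compound added for the specified time, with TAT peptide as control. Cells washed three times with PBS, lysed by two snap-freezes in liquid nitrogen, and the lysate checked for compound by MALDI with DHB matrix.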

Series [9] is filed under the species Homo sapiens. The experiment in a line: Selectivity for human NTMT2 over human SUV39H1 at 100 uM. Put shortly:
as §2

The species named for series [10] is Homo sapiens. In words: Selectivity for human NTMT1 over human ASH1L at 100 uM. An outline of the steps:
as §1

The species entered for series [11] is Homo sapiens. The experiment in a line: Selectivity for human NTMT2 over human MLL3 complex at 100 uM. An outline of the steps:
as §2

For series [12], the species on record is Homo sapiens. In words: Selectivity for human NTMT1 over human G9a at 100 uM. An outline of the steps: as §1
The species named for series [13] is Homo sapiens. In words: Selectivity for human NTMT2 over human NSD1 at 100 uM. An outline of the steps: as §2
The species entered for series [14] is Homo sapiens. The experiment in a line: Selectivity for human NTMT2 over human PRDMT8 at 100 uM. An outline of the steps: as §2
The species named for series [15] is Homo sapiens. The experiment in a line: Selectivity for human NTMT2 over human DOT1L at 100 uM. An outline of the steps:
as §2

The species named for series [16] is Homo sapiens. In words: Selectivity for human NTMT2 over human DNMT1 at 100 uM. An outline of the steps: as §2
The species named for series [17] is Homo sapiens. In words: Selectivity for human NTMT1 over human SET1b complex at 100 uM. Put shortly:
as §1

The species named for series [18] is Homo sapiens. The experiment in a line: Selectivity for human NTMT1 over human SETD2 at 100 uM. Put shortly: as §1
For series [19], the species on record is Homo sapiens. The experiment in a line: Selectivity for human NTMT1 over human SUV39H at 100 uM. An outline of the steps:
as §1

Series [20] is filed under the species Homo sapiens. In words: Selectivity for human NTMT2 over human MLL1 complex at 100 uM. An outline of the steps: as §2
The species named for series [21] is Homo sapiens. In words: Selectivity for human NTMT2 over human SET7/9 at 100 uM. Put shortly:
as §2

Turning to `N=C(N)NCCC[C@H](NC(=O)[C@H](CCCCN)NC(=O)[C@@H]1CCCN1C(=O)Cc1ccc(O)cc1)C(N)=O`, the Selectivity ratio in the series listed under Homo sapiens [1], in the series listed under Homo sapiens [2], in the series listed under Homo sapiens [3], in the series filed under Homo sapiens [4], in the series listed under Homo sapiens [5] and in the series listed under Homo sapiens [6] was greater than 100 each time. Also, the Selectivity ratio in the series listed under Homo sapiens [7], in the series filed under Homo sapiens [9], in the series listed under Homo sapiens [10], in the series listed under Homo sapiens [11], in the series filed under Homo sapiens [12] and in the series listed under Homo sapiens [13] was greater than 100 in each case. Moreover, the Selectivity ratio in the series filed under Homo sapiens [14], in the series listed under Homo sapiens [15], in the series listed under Homo sapiens [16], in the series listed under Homo sapiens [17], in the series filed under Homo sapiens [18] and in the series filed under Homo sapiens [19] was greater than 100 each time. Also, the Selectivity ratio in the series listed under Homo sapiens [20] and in the series listed under Homo sapiens [21] was greater than 100 throughout. Besides, the Drug uptake result in series [8] is “Not Active”.
